Assay results: ChEMBL document CHEMBL2417500, “Cytotoxic diterpenoid pseudodimers from the Korean sponge Phorbas gukhulensis” (J Nat Prod, 2013)

Key:
[1] = Inhibition of isocitrate lyase (unknown origin)
K562 [2] = experiment: Cytotoxicity against human K562 cells by MTT assay; assay type: functional; settings: read-out: LC50 (the source's name)
Summary of the method: (§1)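 LC50 is the concentration giving a 50% drop in cell viability relative to untreated controls without inhibitor. It is read from dose–response curves for each sample and reported as mean ± SD of three independent experiments (n = 3).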

[3] = Inhibition of sortase A (unknown origin)
A549 = experiment: Cytotoxicity against human A549 cells by MTT assay; assay type: functional; settings: read-out: LC50 (the source's name); summary of the method: as §1
[4] = target: Sodium/potassium-transporting ATPase; experiment: Inhibition of Na+/K+-ATPase (unknown origin); assay type: protein-complex assay, Homo sapiens
K562 [5] = experiment: Ratio of doxorubicin LC50 to compound LC50 for human K562 cells; assay type: functional

With CO[C@@H](NC(C)=O)[C@H](O)[C@]1(C)CC[C@H](C(C)C)[C@@H]1c1cc([C@]2(O)Cc3cc(O)c(=O)c(C)c4c3[C@@H](O2)[C@H](O)[C@]2(C)CC[C@H](C(C)C)[C@H]42)cc(O)c(=O)c1C as the molecule, how does the IC50 [1] read?
Its IC50 is > 100000 nM.

And the CC50 (K562 [2])?
Its CC50 is 120 nM.

And the IC50 [3]?
The IC50 was > 100000 nM.

And the CC50 (A549)?
The CC50 was 100 nM.

What about the IC50 [4] of the same molecule?
The IC50 was > 100000 nM.

For CC(=O)N[C@H](O)[C@H](O)[C@]1(C)CC[C@H](C(C)C)[C@@H]1c1cc([C@]2(O)Cc3cc(O)c(=O)c(C)c4c3[C@@H](O2)[C@H](O)[C@]2(C)CC[C@H](C(C)C)[C@H]42)cc(O)c(=O)c1C, which IC50 [1] is on record?
Its IC50 is > 100000 nM.

And the CC50 (K562 [2])?
The CC50 was 440 nM.

What about the IC50 [3] of the same molecule?
The IC50 was > 100000 nM.

What about the CC50 (A549) of the same molecule?
Its CC50 is 550 nM.

And the IC50 [4]?
The IC50 was > 100000 nM.

Which IC50 [1] does the source give for Cc1c([C@H]2[C@@H](C(C)C)CC[C@@]2(C)C(=O)CNCCS(=O)(=O)O)cc([C@]2(O)Cc3cc(O)c(=O)c(C)c4c3[C@@H](O2)[C@H](O)[C@]2(C)CC[C@H](C(C)C)[C@H]42)cc(O)c1=O here?
The IC50 was > 100000 nM.

And the CC50 (K562 [2])?
The CC50 was 320 nM.

And the IC50 [3]?
The IC50 was > 100000 nM.

What about the CC50 (A549) of the same molecule?
Its CC50 is 110 nM.

What about the IC50 [4] of the same molecule?
Its IC50 is > 100000 nM.

For CC(=O)O[C@@H](C=O)[C@]1(C)CC[C@H](C(C)C)[C@@H]1c1cc(/C(O)=C/c2cc(O)c(=O)c(C)c3c2[C@@H](O)[C@H](O)[C@]2(C)CC[C@H](C(C)C)[C@H]32)cc(O)c(=O)c1C, which RatioLC50 (K562 [5]) is on record?
The RatioLC50 was 17.

What about the IC50 [1] of the same molecule?
Its IC50 is > 100000 nM.

What about the CC50 (K562 [2]) of the same molecule?
Its CC50 is 40 nM.

What about the IC50 [3] of the same molecule?
The IC50 was > 100000 nM.

And the CC50 (A549)?
The CC50 was 380 nM.

What about the IC50 [4] of the same molecule?
Its IC50 is > 100000 nM.

With COc1cccc2c1C(=O)c1c(O)c3c(c(O)c1C2=O)C[C@@](O)(C(=O)CO)C[C@@H]3O[C@H]1C[C@H](N)[C@H](O)[C@H](C)O1 [DOXORUBICIN] as the molecule, how does the CC50 (K562 [2]) read?
Its CC50 is 700 nM.

What about the CC50 (A549) of the same molecule?
The CC50 was 520 nM.

With CC(=O)O[C@@H](C=O)[C@]1(C)CC[C@H](C(C)C)[C@@H]1c1cc([C@]2(O)Cc3cc(O)c(=O)c(C)c4c3[C@@H](O2)[C@H](O)[C@]2(C)CC[C@H](C(C)C)[C@H]42)cc(O)c(=O)c1C [GUKULENIN A] as the molecule, how does the IC50 [1] read?
Its IC50 is > 100000 nM.

And the CC50 (K562 [2])?
The CC50 was 260 nM.

What about the IC50 [3] of the same molecule?
The IC50 was > 100000 nM.

And the CC50 (A549)?
Its CC50 is 320 nM.

What about the IC50 [4] of the same molecule?
The IC50 was > 100000 nM.
